Results pooled from the literature.
Protocols differ between the studies behind these lines. pIC50: −log10 of the molar value.
Cell line: HepG2
Observed: cell growth or viability

Structure (SMILES) | method | time | endpoint | result
CN1CCN(CCCn2cccc2/C=N/NC(=O)Nc2cc3c(Nc4ccc(F)c(Cl)c4)ncnc3cc2O[C@H]2CCOC2)CC1 | MTT | 72 h | pIC50 | 6.17
Cc1ccc2nc(-c3cc(Br)ccc3O)[nH]c2c1 | MTT | 48 h | pIC50 | 5.05
COc1ccc(-c2csc(Nc3ccc4c(O)ncnc4c3)n2)cc1 | MTT |  | pIC50 | 4.76
O=c1[nH]cc(F)c(=O)[nH]1 | MTT | 48 h | pIC50 | 4.48
C=CCNC1=C2C[C@@H](C)C[C@H](OC)[C@H](O)[C@@H](C)/C=C(\C)[C@H](OC(N)=O)[C@@H](OC)/C=C\C=C(/C)C(=O)NC(=CC1=O)C2=O | MTT |  | pIC50 | 7.07
Cc1ccc2c(Br)cc(Br)c(O)c2n1 | MTT | 48 h | pIC50 | < 3.82
COc1cc(C2Oc3cc([C@H]4Oc5cc(O)cc(O)c5C(=O)[C@@H]4O)ccc3OC2CO)ccc1O (stereo partly drawn) | CCK-8 | 72 h | pIC50 | 4.61
O=C(N/N=C/CN1CCOCC1)Nc1cc2c(Nc3ccc(F)c(Cl)c3)ncnc2cc1O[C@H]1CCOC1 | MTT | 72 h | pIC50 | 5.49
COc1cccc2c1C(=O)c1c(O)c3c(c(O)c1C2=O)C[C@@](O)(C(=O)CO)C[C@@H]3O[C@H]1C[C@H](N)[C@H](O)[C@H](C)O1 | MTT | 48 h | IC50 | 0.12 µg/mL
Cl.Oc1cccc2c1[nH]c1c(C3=CC4(O)CC/C=C\CCCCN5CCC3C3(CC6/C=C\CCCCN6C43)C5)nccc12 (single isomer, unassigned; (+)) | neutral red | 48 h | IC50 | 1.5 µg/mL
Cc1cc(=O)oc2ccc(-c3cc(-c4cccc(Cl)c4)nc(N)n3)c(O)c12 | MTT | 72 h | IC50 | > 128 µg/mL
COc1cc2ncnc(Nc3ccc(F)c(Cl)c3)c2cc1NC(=O)N/N=C/c1cccn1CCCN(C)C | MTT | 72 h | pIC50 | 7.30
CC1=C(O)C(=O)C=C2C1=CC=C1[C@@]2(C)CC[C@@]2(C)[C@@H]3C[C@](C)(C(=O)OCCCOc4ccccc4)CC[C@]3(C)CC[C@]12C | MTT | 48 h | pIC50 | 5.52
Nc1nc(-c2ccc(NC(=O)Nc3cc(Br)cc(Br)c3)cc2)c[nH]1 | XTT | 24 h | pIC50 | 4.32
Cc1ccc2nc(-c3ccc(Cl)c(Cl)c3)[nH]c2c1 | MTT | 48 h | pIC50 | 4.25
O=c1[nH]cc(F)c(=O)[nH]1 | WST-1 | 48 h | pIC50 | 4.67
Clc1ccc(Cn2c(-c3ccc(Cl)cc3)nc3ccccc32)cc1 | MTT |  | pIC50 | 5.00
Nc1ncnc2c1ncn2[C@@H]1O[C@H](CO)[C@@H](O)[C@H]1O | WST-1 | 48 h | pIC50 | 4.26
CC1=C(O)C(=O)C=C2C1=CC=C1[C@@]2(C)CC[C@@]2(C)[C@@H]3C[C@](C)(C(=O)OCCCCCCCO)CC[C@]3(C)CC[C@]12C | MTT | 48 h | pIC50 | 5.14
O=C(N/N=C/CN1CCCC1)Nc1cc2c(Nc3ccc(F)c(Cl)c3)ncnc2cc1O[C@H]1CCOC1 | MTT | 72 h | pIC50 | 5.68
Oc1ncnc2cc(Nc3nc(-c4ccccc4)cs3)ccc12 | MTT |  | pIC50 | 4.93
Cc1ccc2nc(-c3ccc(Cl)cc3Cl)[nH]c2c1 | MTT | 48 h | pIC50 | 4.51
CC1(C)[C@@H](O)CC[C@]2(C)[C@H]3C(=O)C=C4[C@@H]5C[C@@](C)(C(=O)O)CC[C@]5(C)CC[C@@]4(C)[C@]3(C)CC[C@@H]12 | MTT | 48 h | pIC50 | < 4.00
CC(=O)Oc1ccc2c(c1)C(C)=CC(C)(C)N2Cc1ccccc1 | MTT | 72 h | pIC50 | 4.44

Structure (SMILES) | method | time | endpoint | result
CCNC(=O)NNC(=O)c1ccc(Nc2nccc(-c3ccc(Cl)cc3)n2)cc1 | MTT | 24 h | pIC50 | 4.69
CCN(CC)CCn1cccc1/C=N/NC(=O)Nc1cc2c(Nc3ccc(F)c(Cl)c3)ncnc2cc1OC | MTT | 72 h | pIC50 | 5.79
Cc1ccc(NC(=O)NNC(=O)c2ccc(Nc3nccc(-c4cccnc4)n3)cc2)cc1 | MTT | 24 h | pIC50 | < 4.40
Cc1ccc2nc(-c3ccc(F)cc3)n(Cc3ccccc3)c2c1 | MTT |  | pIC50 | 4.56
Cc1ccc(-c2csc(Nc3ccc4c(O)ncnc4c3)n2)cc1 | MTT |  | pIC50 | 4.90
Cc1cc(=O)oc2ccc(-c3cc(-c4cccs4)nc(N)n3)c(O)c12 | MTT | 72 h | IC50 | > 128 µg/mL
CCCCc1ccc2[nH]c(NC(=O)OC)nc2c1 | CCK-8 | 72 h | pIC50 | 7.36
Clc1ccc(-c2nc3ccccc3[nH]2)c(Cl)c1 | MTT | 48 h | pIC50 | 4.43
O=c1c(O)c(-c2ccc(O)c(O)c2)oc2cc(O)cc(O)c12 | WST-1 | 48 h | pIC50 | 5.00
CC1=C(O)C(=O)C=C2C1=CC=C1[C@@]2(C)CC[C@@]2(C)[C@@H]3C[C@](C)(C(=O)OCCCCCCCCO)CC[C@]3(C)CC[C@]12C | MTT | 48 h | pIC50 | 5.48
CC(C)(C)NC(=O)NNC(=O)c1ccc(Nc2nccc(-c3ccccn3)n2)cc1 | MTT |  | pIC50 | < 4.40
Oc1ncnc2cc(Nc3nc(-c4ccc(Br)cc4)cs3)ccc12 | MTT |  | pIC50 | 5.01
COC(=O)CN=c1scc(-c2ccccc2)n1-c1ccccc1C | MTT | 72 h | pIC50 | 4.10
COc1ccc(NC(=O)NNC(=O)c2cccc(Nc3nccc(-c4cccnc4)n3)c2)c(OC)c1 | MTT | 24 h | pIC50 | < 4.40
Cc1ccc2nc(-c3ccc(N(C)C)cc3)[nH]c2c1 | MTT | 48 h | pIC50 | 4.46
CC(C)C(=O)Nc1ccc([N+](=O)[O-])c(C(F)(F)F)c1 | CCK-8 | 48 h | pIC50 | 5.60
Oc1c(I)cc(I)c2cccnc12 | MTT | 48 h | pIC50 | 4.10
CCN(CC)C/C=N/NC(=O)Nc1cc2c(Nc3ccc(F)c(Cl)c3)ncnc2cc1O[C@H]1CCOC1 | MTT | 72 h | pIC50 | 5.62
CC1=C(O)C(=O)C=C2C1=CC=C1[C@@]2(C)CC[C@@]2(C)[C@@H]3C[C@](C)(C(=O)OCCO)CC[C@]3(C)CC[C@]12C | MTT | 48 h | pIC50 | 6.21
COc1cc2ncnc(Nc3ccc(F)c(Cl)c3)c2cc1NC(=O)N/N=C/c1cccn1CCCN1CCCCC1 | MTT | 72 h | pIC50 | 6.51
O=[N+]([O-])c1cccc(-c2nc3ccccc3[nH]2)c1 | MTT | 48 h | pIC50 | 4.41
Cc1cc(C)n(-c2nc(Nc3ccc(Br)cc3)nc(N3CCOCC3)n2)n1 | MTT | 72 h | pIC50 | 5.52
CCN(CC)CCCn1cccc1/C=N/NC(=O)Nc1cc2c(Nc3ccc(F)c(Cl)c3)ncnc2cc1OC | MTT | 72 h | pIC50 | 6.66
Cc1ccc2c(Cl)cc(Cl)c(O)c2n1 | MTT | 48 h | pIC50 | < 4.00
